Only some compounds are listed: those with a hit (about 2.1% of all), similar ones and a draw of the others.
FN deposition inh = inhibitors of fibronectin matrix deposition, primary screen, AH1F cells, Alexa488-fibronectin fluorescence, plate reader | 350,000 tested, 0.086% active | inhibition, % at 12.6 µM | AID 743247, 2014 | AH1F fibroblasts, overnight;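 active means mean inhibition across replicates of 30% or more, regardless of how many single replicates reach that level; inconclusive means mean under 30% yet at least half of replicates reach 30%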;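 further: positive control wells lacked labelled fibronectin entirely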
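Schedule: 1 h cell adhesion before compound, then overnight fibronectin incubation; test system: AH1F fibroblast monolayer depositing Alexa488-labelled fibronectin into matrix; quantity: 10000 AH1F cells per well; probe or stimulus: fluorescent fibronectin at 24 nM final; signal: fluorescence, ex 485 nm, em 525 nm; evaluation: percent inhibition as loss of matrix-bound fibronectin fluorescence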
LMP1 NFkB inh = EBV LMP1-driven NF-kappaB luciferase reporter inhibitors, primary screen, cell-based, luminescence, single point; inhibition, % at 12.5 µM; LMP1-induced NF-kappaB luciferase reporter cells; AID 504558, 2011; 350,000 tested, 0.69% active; in the data active means inhibition above about 41%; inconclusive means no clear call, values can overlap the other calls;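 further: 0% = neutral control wells and 100% = reference inhibitor control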
Shn3 inh set2 = reduction of Shn3 3'UTR firefly luciferase signal, primary screen, Schnurri-3 inhibitor project, cell-based, Clone20 osteoblasts, set 2; 360,000 tested, 0.52% active; Clone20 osteoblast Shn3 3'UTR firefly luciferase, 24 h; inhibition, % at 12.5 µM;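 active means mean inhibition of at least 75% with every replicate also reaching 75%; inconclusive means mean inhibition at least 75% but some replicate below; inactive means mean inhibition below 75%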;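 further: 0% = median of neutral control wells and 100% = pilot-screen positive control compound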
aSyn 5UTR inh = MLPCN primary screen, SNCA 5' untranslated region | alpha-synuclein 5'UTR reporter, inhibitor activity | 300,000 tested, 0.82% active | inhibition, % (tested at 7.5 µM); in the data active means inhibition above about 60%; inconclusive means no clear call, values can overlap the other calls;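 further: H4 neuroglioblastoma cells stably carrying SNCA 5'UTR luciferase fusion; 0% = DMSO wells and 100% = positive control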
EWS-Fli block = EWS/Fli-driven NR0B1 reporter inhibitors, primary screen, A673 cells, NR0B1 luciferase, luminescence, MLPCN library. viability-normalised. inhibition, % at 12.6 µM. 350,000 tested, 0.67% active;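 active means mean inhibition of at least 50% after viability correction, with every replicate also passing that limit; inconclusive means mean reaches 50% but only one of two replicates passes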;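 further: firefly luciferase signal divided by Alamar Blue viability fluorescence both relative to DMSO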
PAX8 inh HTS = inhibitors of PAX8-driven TPO luciferase reporter, primary screen, RMG-I cells, single concentration; 360,000 tested, 1.2% active; inhibition, % at 12.6 µM; SteadyGlo, 24 h;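 active means mean replicate inhibition at least 60% with every replicate also reaching 60%; inconclusive means only one of the two criteria is met; inactive means mean below 60% and not all replicates reaching 60%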;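 further: luciferase light reporting Pax8 driven TPO promoter activity; plate controls were median of neutral control wells for no effect and mitoxantrone controls for full effect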
Active calls of the source: *; ? = inconclusive; . = no result shown; ! = not active in a repeat.

SMILES	FN deposition inh	LMP1 NFkB inh	Shn3 inh set2	aSyn 5UTR inh	EWS-Fli block	PAX8 inh HTS
Cc1nc([N+](=O)[O-])c(Br)n1CC(=O)c1ccc2ccccc2c1	-7	-31	95*	-24	.	.
COc1ccc(C(=O)NNC(=O)c2ccccn2)cc1	15	-15	65	79*	62*	104*
COc1ccc(CN(C)C[C@H]2OCCCC[C@@H](C)Oc3ccc(NC(=O)Nc4cccc5ccccc45)cc3C(=O)N([C@@H](C)CO)C[C@H]2C)cc1	.	.	.	.	?	10
CN1c2ccc(-c3ccc(C#N)cc3)cc2[C@H]2[C@H](CCN2S(=O)(=O)c2ccc(F)cc2)[C@@H]1CO	1	.	.	.	13	-3
O=C(C[C@H]1C[C@H]2c3cc(NC(=O)c4ccc5c(c4)OCO5)ccc3O[C@H]2[C@H](CO)O1)NCc1ccc(Cl)cc1	-22	.	.	.	1	24
CCCC#Cc1ccc([C@H]2[C@H]3CN(S(=O)(=O)Cc4ccccc4)CCCCN3[C@H]2CO)cc1	.	.	.	.	-6	106*
Cc1cc2nc(/C=C/c3cccnc3)[nH]c2cc1C	-9	-19	-106	92*	3	2
CC(=O)Oc1ccc(C(=O)NCCc2ccccc2)cc1	0	-2	-50	-1	-8	-70
c1ccc(-c2cc3nc(NCC4CC4)nc(NCC4CCCCC4)c3s2)cc1	4	.	88*	.	8	14
Oc1cccc(/C=N/NC(=S)NCCN2CCOCC2)c1O	2	48*	81	-7	10	11
Cc1cc(/C=C2\SC(=S)N(Cc3ccco3)C2=O)c(C)n1-c1cccnc1	2	-19	7	-181	.	.
C#Cc1ccc([C@@H]2C=C(C(=O)N3CCN(Cc4ccccc4)CC3)O[C@H](OCCCCO)C2)cc1	.	37	93*	99*	.	.
COC(=O)c1cc(NC(=O)c2c(Cl)nc3sccn23)cc(C(=O)OC)c1	.	8	-7	80*	.	.
C[C@H]1CN([C@@H](C)CO)C(=O)Cc2cc(NC(=O)Nc3ccc4c(c3)OCO4)ccc2O[C@H]1CN(C)Cc1ccc(-c2ccccc2)cc1	.	.	.	.	0	-5
Cc1noc(C)c1NC(=O)Nc1cccc2c1O[C@@H](CN(C)C(=O)NC1CCCCC1)[C@H](C)CN([C@@H](C)CO)C2=O	-11	.	.	.	-8	.
CCCCCN1C=CC(=C2C(=O)c3ccccc3C2=O)C=C1	-6	76*	93*	113*	91*	99*
C[C@@H]1CCCCO[C@@H](CN(C)Cc2ccc(Cl)c(Cl)c2)[C@H](C)CN([C@H](C)CO)C(=O)c2cc(NS(=O)(=O)c3ccccc3)ccc2O1	.	.	.	.	4	93*
CCCNC(=O)N1[C@H](CNC(C)=O)[C@@H](c2ccccc2)[C@@H]1CO	.	.	.	.	-2	-11
CCCCCCCCOC(=O)c1cc([N+](=O)[O-])c(Sc2ncnc3nc[nH]c23)c([N+](=O)[O-])c1	-17	8	99*	.	39	25
COc1cccc(NC(=O)N2CC3(C2)[C@@H](c2ccccc2)[C@@H](CO)N3C(=O)C2CCCC2)c1	.	.	.	.	-6	.
CO[C@@H]1CN(C)C(=O)c2ccc(NC(=O)NC(C)C)cc2OC[C@@H](C)N(Cc2ccccc2)C[C@@H]1C	15	.	.	.	3	.
COc1ccc(/C=N/n2cnc3c([nH]c4ccc(C)cc43)c2=O)cc1CN1CCCC1	0	-3	-16	-17	59*	20
CCOc1ccc(-n2c(-c3ccccc3)c[n+]3c2CCC3)cc1	4	7	84*	-13	30	82*
COc1ccc2c(c1)[nH]c1c(=O)n(/N=C/c3ccc(OC)c(CN4CCCC4)c3)cnc12	-6	1	-9	-33	-8	5
CN(C)N=Nc1nc[nH]c1C(N)=O	-4	-14	24	.	-3	102*
SMILES	FN deposition inh	LMP1 NFkB inh	Shn3 inh set2	aSyn 5UTR inh	EWS-Fli block	PAX8 inh HTS
Cc1ccc(Cl)cc1NC1=C/C(=N\S(=O)(=O)c2cccs2)c2ccccc2C1=O	.	60*!	97*	-24	45	104*
C[C@@H]1CCCCO[C@@H](CN(C)C(=O)C2CCCCC2)[C@H](C)CN([C@H](C)CO)C(=O)c2cc(NC(=O)Nc3ccc(F)cc3)ccc2O1	.	.	.	.	17	86*
CC(=NNC(=S)N1CCC1)c1ccccn1	16	50*	92*	.	18	94*
CCCC(=O)N1CC2(C1)CN(C(=O)CC)[C@@H](CO)c1c2c2ccc(OC)cc2n1C	.	.	.	.	-12	6
COc1ccc(-c2cc3c(=O)n(CC(=O)NCc4ccc(Cl)cc4)ncn3n2)cc1	2	-48	-7	-36	-1	-4
C[C@@H]1CN([C@H](C)CO)C(=O)c2cc(NC(=O)Nc3ccc(C(F)(F)F)cc3)ccc2O[C@@H](C)CCCCO[C@H]1CN(C)C(=O)Nc1ccc(F)cc1	.	.	.	.	8	84*
C[C@@H]1CN([C@@H](C)CO)C(=O)c2cc(NS(=O)(=O)c3ccc(F)cc3)ccc2O[C@@H](C)CCCCO[C@@H]1CN(C)Cc1ccc(C(=O)O)cc1	.	.	.	.	-10	-8
O=C(NCC1CC1)[C@H]1[C@H](CO)[C@H]2Cn3c(ccc(-c4ccccc4F)c3=O)[C@@H]1N2Cc1cncnc1	-13	.	.	.	3	-26
O=C(NC1Cc2ccccc2C1)[C@@H]1[C@@H](CO)[C@@H]2Cn3c(cccc3=O)[C@H]1N2Cc1ccccc1F	.	.	.	.	3	-5
CCCN(C)C[C@H]1Oc2cc(C#CC(C)(C)O)ccc2S(=O)(=O)N([C@H](C)CO)C[C@H]1C	1	.	.	.	0	.
COc1ccc2c3c([nH]c2c1)[C@H](CO)N(C(=O)Nc1cccc(F)c1)CC31CN(S(=O)(=O)c2cccc(C)c2)C1	.	.	.	.	21	.
O=C(CCS(=O)(=O)c1ccc(Cl)cc1)Nc1nc(-c2cccnc2)cs1	5	24	4	-25	-4	18
Cc1ccc(CN2CCC(c3nc4ccc(Cl)cc4[nH]3)CC2)cc1	.	4	-8	18	14	.
C[C@@H]1CCCCO[C@@H](CN(C)Cc2ccc(C(F)(F)F)cc2)[C@H](C)CN([C@H](C)CO)C(=O)c2cc(NS(=O)(=O)c3ccc(Cl)cc3)ccc2O1	-12	.	.	.	26	103*
Cc1ccc(/C=C2\SC(=S)N(CCCC(=O)Nc3ccc(O)cc3)C2=O)cc1	-9	39	17	104*	44	42
COc1ccccc1-c1nnc2n1N=C(c1ccc(O)c(O)c1)CS2	.	-2	13	97*	.	.
O=C(C1CC1)N1CCCCN2[C@H](CO)[C@H](c3ccc(C#CC4(O)CCCC4)cc3)[C@H]2C1	.	.	.	.	-17	-13
O=C(NCC[C@H]1CC[C@@H](NC(=O)c2cccnc2)[C@H](CO)O1)Nc1ccc(Cl)cc1	.	.	.	.	-66	-68
